This note sets out measurements from ChEMBL document CHEMBL2424622, “Development of amino-pyrimidine inhibitors of c-Jun N-terminal kinase (JNK): kinase profiling guided optimization of a 1,2,3-benzotriazole lead” (Bioorg Med Chem Lett, 2013).

Structures are written as SMILES.

Experiment [1] addresses Tyrosine-protein kinase FRK (Homo sapiens) (UniProt P42685). The experiment can be described thus: Competitive binding affinity to FRK (unknown origin) at 10 uM in presence of ATP relative to control. The essentials: (§1)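 In vitro ATP-site competition binding assay, part of profiling against a diverse panel of 128 kinases. Each compound was tested at a single concentration of 10 µM. Kinome selectivity was summarized as S15 selectivity scores.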

Experiment [2] concerns the target Serine/threonine-protein kinase PAK 6 (Homo sapiens) (UniProt Q9NQU5). The experiment can be described thus: Competitive binding affinity to PAK6 (unknown origin) at 10 uM in presence of ATP relative to control. Put shortly:
(§2)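 In vitro ATP-site competition binding assay across a diverse panel of 128 kinases, with compound tested at a single concentration. Kinase selectivity scores (S15) were calculated from the panel profiles.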

Experiment [3] has as its target Tyrosine-protein kinase Yes (Homo sapiens) (UniProt P07947). The experiment can be described thus: Competitive binding affinity to YES (unknown origin) at 10 uM in presence of ATP relative to control. The essentials: as §2
In experiment [4] the target is Ephrin type-A receptor 4 (Homo sapiens) (UniProt P54764). The experiment can be described thus: Competitive binding affinity to EPHA4 (unknown origin) at 10 uM in presence of ATP relative to control. Put shortly: as §1
The target of experiment [5] is Mitogen-activated protein kinase kinase kinase kinase 5 (Homo sapiens) (UniProt Q9Y4K4). The experiment can be described thus: Competitive binding affinity to MAP4K5 (unknown origin) at 10 uM in presence of ATP relative to control. The essentials: as §1
The target in experiment [6] is Mast/stem cell growth factor receptor Kit (Homo sapiens) (UniProt P10721). The experiment can be described thus: Competitive binding affinity to KIT (unknown origin) at 10 uM in presence of ATP relative to control. The essentials: as §1
The target in experiment [7] is Serine/threonine-protein kinase PAK 5 (Homo sapiens) (UniProt Q9P286). The experiment can be described thus: Competitive binding affinity to PAK7/PAK5 (unknown origin) at 10 uM in presence of ATP relative to control. Put shortly:
as §2

Experiment [8] addresses Fibroblast growth factor receptor 2 (Homo sapiens) (UniProt P21802). The experiment can be described thus: Competitive binding affinity to FGFR2 (unknown origin) at 10 uM in presence of ATP relative to control. The essentials: as §1
For experiment [9], the target named is T1, Mitogen-activated protein kinase 9 (Homo sapiens, UniProt P45984).
Target sequence in this assay (P45984 whole entry): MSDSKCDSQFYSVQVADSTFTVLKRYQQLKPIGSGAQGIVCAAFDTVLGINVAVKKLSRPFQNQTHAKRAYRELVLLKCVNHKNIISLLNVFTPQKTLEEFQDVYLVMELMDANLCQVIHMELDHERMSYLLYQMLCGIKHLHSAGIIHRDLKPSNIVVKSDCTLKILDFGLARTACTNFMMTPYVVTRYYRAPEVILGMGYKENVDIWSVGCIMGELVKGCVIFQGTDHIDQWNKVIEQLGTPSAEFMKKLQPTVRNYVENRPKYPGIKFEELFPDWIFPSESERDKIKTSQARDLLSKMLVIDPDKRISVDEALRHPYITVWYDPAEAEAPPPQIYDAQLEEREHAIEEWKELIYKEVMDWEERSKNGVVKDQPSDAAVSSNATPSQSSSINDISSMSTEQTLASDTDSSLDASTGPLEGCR
Experiment [10] addresses T2, Tyrosine-protein kinase TXK (Homo sapiens) (UniProt P42681).
T2 sequence (whole entry): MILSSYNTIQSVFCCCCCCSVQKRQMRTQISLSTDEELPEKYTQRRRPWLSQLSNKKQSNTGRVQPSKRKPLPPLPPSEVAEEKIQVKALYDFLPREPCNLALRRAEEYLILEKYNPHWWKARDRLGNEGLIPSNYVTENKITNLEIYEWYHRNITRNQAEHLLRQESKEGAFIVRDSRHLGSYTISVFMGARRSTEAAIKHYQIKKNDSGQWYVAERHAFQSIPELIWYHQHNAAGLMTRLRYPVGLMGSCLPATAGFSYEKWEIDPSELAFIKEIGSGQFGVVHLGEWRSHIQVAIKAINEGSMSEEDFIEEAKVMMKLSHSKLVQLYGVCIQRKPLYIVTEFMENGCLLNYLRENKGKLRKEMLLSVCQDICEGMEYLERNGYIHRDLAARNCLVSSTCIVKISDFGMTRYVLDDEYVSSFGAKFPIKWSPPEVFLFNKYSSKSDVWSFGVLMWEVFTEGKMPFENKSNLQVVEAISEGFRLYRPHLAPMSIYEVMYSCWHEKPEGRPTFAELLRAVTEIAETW
The experiment can be described thus: Competitive binding affinity to TXK (unknown origin) at 10 uM in presence of ATP relative to control. The essentials: as §2

Experiment [11] concerns the target T3, Ephrin type-A receptor 6 (Homo sapiens) (UniProt Q9UF33).
T3 sequence (whole entry): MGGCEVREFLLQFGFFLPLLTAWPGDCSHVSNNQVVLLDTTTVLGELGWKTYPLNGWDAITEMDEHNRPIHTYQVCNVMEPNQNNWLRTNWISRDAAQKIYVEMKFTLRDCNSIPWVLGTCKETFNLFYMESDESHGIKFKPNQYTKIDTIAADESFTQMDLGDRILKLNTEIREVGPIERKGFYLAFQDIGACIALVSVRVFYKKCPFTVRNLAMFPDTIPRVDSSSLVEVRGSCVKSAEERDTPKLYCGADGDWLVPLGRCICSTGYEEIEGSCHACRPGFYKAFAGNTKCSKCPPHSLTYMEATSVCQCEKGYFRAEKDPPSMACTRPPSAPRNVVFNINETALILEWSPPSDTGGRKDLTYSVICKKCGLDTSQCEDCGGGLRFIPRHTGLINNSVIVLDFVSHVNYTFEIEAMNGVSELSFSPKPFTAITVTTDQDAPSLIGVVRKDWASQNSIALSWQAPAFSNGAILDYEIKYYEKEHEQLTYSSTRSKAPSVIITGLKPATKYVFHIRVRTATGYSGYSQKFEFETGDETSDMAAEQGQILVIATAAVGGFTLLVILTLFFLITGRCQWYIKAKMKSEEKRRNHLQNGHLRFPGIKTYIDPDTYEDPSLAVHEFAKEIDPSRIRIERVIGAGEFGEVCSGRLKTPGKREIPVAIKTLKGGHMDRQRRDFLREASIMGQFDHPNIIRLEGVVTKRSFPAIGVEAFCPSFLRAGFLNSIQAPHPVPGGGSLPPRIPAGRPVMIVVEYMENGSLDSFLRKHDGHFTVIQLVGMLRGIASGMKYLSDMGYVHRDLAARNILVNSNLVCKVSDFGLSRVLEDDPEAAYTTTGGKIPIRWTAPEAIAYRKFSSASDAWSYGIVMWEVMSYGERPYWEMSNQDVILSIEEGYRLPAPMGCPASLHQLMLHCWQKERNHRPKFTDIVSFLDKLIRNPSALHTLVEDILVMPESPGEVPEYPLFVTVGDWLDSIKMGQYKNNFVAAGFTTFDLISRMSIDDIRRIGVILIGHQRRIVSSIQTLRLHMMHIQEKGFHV
The experiment can be described thus: Competitive binding affinity to EPHA6 (unknown origin) at 10 uM in presence of ATP relative to control. Put shortly: as §1

Experiment [12] deals with Serine/threonine-protein kinase B-raf (Homo sapiens), P15056 [V600E]. The experiment can be described thus: Competitive binding affinity to BRAF V600E mutant (unknown origin) at 10 uM in presence of ATP relative to control.
Experiment [13] addresses T1, Mitogen-activated protein kinase 9. The experiment can be described thus: Competitive binding affinity to JNK2 (unknown origin) at 10 uM in presence of ATP relative to control. The essentials: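 In vitro ATP-site competition binding assay across a diverse panel of 128 kinases, with each compound tested at a single concentration. Kinase binding is expressed relative to control.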
Target sequence in this assay (P45984 whole entry, looked up): as the sequence (P45984 whole entry) above

For experiment [14], the target named is Proto-oncogene tyrosine-protein kinase Src (Homo sapiens) (UniProt P12931). The experiment can be described thus: Competitive binding affinity to SRC (unknown origin) at 10 uM in presence of ATP relative to control. The essentials:
as §2

Sequence of Serine/threonine-protein kinase B-raf (Homo sapiens), P15056 [V600E] (P15056 whole entry V600E): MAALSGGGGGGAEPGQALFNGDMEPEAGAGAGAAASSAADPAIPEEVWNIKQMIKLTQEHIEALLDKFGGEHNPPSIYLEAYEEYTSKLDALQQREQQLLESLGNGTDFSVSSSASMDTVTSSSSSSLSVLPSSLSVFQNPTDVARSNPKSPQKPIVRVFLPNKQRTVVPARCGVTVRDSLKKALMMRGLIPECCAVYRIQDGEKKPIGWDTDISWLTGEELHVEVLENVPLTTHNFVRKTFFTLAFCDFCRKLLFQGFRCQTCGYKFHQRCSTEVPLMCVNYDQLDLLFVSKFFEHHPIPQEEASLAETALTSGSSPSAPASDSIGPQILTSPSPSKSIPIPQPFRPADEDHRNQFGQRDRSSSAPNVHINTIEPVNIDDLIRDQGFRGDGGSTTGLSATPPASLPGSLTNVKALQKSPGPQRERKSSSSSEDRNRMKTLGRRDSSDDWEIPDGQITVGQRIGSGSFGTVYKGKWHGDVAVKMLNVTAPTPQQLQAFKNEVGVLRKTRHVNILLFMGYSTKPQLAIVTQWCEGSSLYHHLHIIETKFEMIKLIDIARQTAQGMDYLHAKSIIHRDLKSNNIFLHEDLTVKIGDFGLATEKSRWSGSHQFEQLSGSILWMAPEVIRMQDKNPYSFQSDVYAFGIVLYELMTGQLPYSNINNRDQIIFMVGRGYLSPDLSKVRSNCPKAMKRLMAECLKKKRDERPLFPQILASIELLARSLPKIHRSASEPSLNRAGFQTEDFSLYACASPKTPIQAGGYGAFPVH
Sequence of Mast/stem cell growth factor receptor Kit (Homo sapiens) (P10721 whole entry): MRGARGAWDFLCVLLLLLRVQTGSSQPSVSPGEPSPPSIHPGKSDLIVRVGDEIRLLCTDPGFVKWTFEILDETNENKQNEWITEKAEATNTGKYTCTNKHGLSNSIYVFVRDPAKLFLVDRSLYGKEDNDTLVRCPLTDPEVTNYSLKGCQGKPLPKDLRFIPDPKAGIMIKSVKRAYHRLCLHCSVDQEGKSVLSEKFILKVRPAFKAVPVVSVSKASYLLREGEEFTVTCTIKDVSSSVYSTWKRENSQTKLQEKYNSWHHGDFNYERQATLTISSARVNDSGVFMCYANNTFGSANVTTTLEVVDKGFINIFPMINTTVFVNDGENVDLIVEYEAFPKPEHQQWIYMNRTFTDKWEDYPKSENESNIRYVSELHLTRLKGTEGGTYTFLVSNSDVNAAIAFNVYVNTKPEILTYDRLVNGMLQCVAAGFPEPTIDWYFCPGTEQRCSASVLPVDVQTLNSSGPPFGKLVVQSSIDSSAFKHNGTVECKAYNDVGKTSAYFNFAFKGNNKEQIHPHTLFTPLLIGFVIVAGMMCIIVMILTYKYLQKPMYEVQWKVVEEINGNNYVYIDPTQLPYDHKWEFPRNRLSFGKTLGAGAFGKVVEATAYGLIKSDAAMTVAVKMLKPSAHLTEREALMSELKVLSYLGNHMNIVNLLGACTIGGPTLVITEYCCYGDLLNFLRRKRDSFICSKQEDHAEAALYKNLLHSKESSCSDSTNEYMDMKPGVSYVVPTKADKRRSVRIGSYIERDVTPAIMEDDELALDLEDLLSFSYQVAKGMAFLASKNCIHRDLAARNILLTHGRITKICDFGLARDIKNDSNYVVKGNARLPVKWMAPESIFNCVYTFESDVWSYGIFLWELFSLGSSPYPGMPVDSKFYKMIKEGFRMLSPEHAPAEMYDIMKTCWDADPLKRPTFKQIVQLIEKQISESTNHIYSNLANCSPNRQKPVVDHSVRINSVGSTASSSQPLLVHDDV
Sequence of Serine/threonine-protein kinase PAK 5 (Homo sapiens) (Q9P286 whole entry, looked up): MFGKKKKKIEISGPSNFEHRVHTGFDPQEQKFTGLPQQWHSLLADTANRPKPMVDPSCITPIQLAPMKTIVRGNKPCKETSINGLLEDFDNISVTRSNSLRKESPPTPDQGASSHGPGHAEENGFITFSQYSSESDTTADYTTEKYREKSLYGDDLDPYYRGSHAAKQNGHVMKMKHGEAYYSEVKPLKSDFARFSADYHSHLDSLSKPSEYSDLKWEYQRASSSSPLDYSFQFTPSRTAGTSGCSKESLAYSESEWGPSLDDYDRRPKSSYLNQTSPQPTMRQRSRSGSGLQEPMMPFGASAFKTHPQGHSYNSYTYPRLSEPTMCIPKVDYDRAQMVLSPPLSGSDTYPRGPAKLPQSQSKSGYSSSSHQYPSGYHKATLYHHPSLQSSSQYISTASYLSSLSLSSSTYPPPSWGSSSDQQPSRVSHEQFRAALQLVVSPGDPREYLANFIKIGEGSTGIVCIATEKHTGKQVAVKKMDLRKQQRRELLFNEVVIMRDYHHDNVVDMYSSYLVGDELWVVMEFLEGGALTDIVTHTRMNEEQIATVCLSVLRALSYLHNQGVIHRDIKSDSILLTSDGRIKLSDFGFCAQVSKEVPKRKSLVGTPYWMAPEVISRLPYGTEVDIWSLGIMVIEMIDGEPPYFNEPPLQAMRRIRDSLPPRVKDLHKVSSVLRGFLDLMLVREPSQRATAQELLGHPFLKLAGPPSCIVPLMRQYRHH
Sequence of Mitogen-activated protein kinase kinase kinase kinase 5 (Homo sapiens) (Q9Y4K4 whole entry, looked up): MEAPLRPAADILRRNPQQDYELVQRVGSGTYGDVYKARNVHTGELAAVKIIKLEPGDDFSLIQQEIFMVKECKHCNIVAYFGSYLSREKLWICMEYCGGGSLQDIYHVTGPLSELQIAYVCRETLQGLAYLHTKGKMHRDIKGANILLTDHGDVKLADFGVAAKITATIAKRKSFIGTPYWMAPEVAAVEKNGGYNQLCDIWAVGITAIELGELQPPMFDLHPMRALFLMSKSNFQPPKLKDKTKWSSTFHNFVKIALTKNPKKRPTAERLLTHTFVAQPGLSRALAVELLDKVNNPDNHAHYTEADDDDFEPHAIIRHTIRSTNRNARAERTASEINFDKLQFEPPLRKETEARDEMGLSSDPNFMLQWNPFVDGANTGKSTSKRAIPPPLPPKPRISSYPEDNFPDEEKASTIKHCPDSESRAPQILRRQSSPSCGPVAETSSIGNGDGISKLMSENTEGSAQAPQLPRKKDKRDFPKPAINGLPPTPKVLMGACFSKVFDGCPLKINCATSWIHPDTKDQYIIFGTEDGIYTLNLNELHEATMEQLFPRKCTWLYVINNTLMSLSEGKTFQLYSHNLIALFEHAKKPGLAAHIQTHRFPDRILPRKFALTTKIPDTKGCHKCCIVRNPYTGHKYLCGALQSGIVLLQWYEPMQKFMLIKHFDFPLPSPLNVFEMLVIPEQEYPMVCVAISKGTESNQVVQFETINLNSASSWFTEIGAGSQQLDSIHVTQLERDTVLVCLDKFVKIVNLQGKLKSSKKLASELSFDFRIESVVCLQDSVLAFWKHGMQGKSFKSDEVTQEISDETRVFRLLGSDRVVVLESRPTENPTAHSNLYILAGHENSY
Sequence of Serine/threonine-protein kinase PAK 6 (Homo sapiens) (Q9NQU5 whole entry, looked up): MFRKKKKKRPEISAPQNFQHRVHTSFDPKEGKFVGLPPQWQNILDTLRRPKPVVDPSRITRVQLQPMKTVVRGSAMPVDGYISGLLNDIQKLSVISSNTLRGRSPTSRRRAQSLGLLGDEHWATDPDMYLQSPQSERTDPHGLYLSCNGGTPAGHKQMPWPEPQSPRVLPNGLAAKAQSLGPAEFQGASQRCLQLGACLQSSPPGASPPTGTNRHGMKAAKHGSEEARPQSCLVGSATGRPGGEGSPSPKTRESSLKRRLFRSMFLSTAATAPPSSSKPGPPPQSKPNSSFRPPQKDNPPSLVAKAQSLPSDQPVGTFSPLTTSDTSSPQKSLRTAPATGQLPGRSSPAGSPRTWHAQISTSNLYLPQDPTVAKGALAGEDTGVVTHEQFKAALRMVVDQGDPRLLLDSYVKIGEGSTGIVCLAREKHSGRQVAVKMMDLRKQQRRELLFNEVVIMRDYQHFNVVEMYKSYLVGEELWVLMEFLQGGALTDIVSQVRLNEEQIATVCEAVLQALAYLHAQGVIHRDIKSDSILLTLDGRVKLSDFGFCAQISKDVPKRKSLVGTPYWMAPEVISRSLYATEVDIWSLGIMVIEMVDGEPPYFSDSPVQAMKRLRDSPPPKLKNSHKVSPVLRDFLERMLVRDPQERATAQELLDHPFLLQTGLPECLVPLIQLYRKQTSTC

Regarding `O[C@H]1CC[C@H](Nc2nccc(-c3n[nH]c4ccccc34)n2)CC1`, the inhibition in experiment [1] is under 50%; in [2], 86%; in experiment [3], 78%; in experiment [4], under 50%; in experiment [5], 99%; in [6], 98%. The inhibition in [7] was 86%; in experiment [8], under 50%; in [10], under 50%; in experiment [11], under 50%; in experiment [12], under 50%; in [13], 93%. Moreover, the inhibition in [14] was determined as 78%. This compound came in with an IC50 in experiment [9] of 650 nM.

As to `O[C@H]1CC[C@H](Nc2nccc(-n3ccc4ccccc43)n2)CC1`, the inhibition was under 50% in experiment [1]; under 50% in experiment [2]; under 50% in [3]; under 50% in experiment [4]; under 50% in experiment [5]; 72% in experiment [6]. In addition, the inhibition is under 50% in experiment [7]; under 50% in experiment [8]; under 50% in experiment [10]; under 50% in [11]; under 50% in experiment [12]; 99% in experiment [13]. For the same compound, in [14], the inhibition was under 50%. In experiment [9], this compound yielded an IC50 of 360 nM.

Regarding `O[C@H]1CC[C@H](Nc2nccc(-n3ncc4ccccc43)n2)CC1`, the inhibition in experiment [1] is under 50%; in experiment [2] it was under 50%; in [3], under 50%; in experiment [4] it was under 50%; in [5], under 50%; in experiment [6] it was 91%. The inhibition is under 50% in experiment [7]; under 50% in experiment [8]; under 50% in experiment [10]; under 50% in [11]; under 50% in [12]; 99% in experiment [13]. For the same compound, the inhibition in experiment [14] was under 50%. Moreover, the IC50 in [9] amounted to 350 nM.

With `O[C@H]1CC[C@H](Nc2nccc(-n3nnc4ccccc43)n2)CC1`, the inhibition in [1] was under 50%; in experiment [2], under 50%; in experiment [3] it was under 50%; in experiment [4], under 50%; in [5], under 50%; in [6] it was 86%. For the same compound, the inhibition in [7] was under 50%; in experiment [8] it was under 50%; in experiment [10], under 50%; in experiment [11], under 50%; in experiment [12] it was under 50%; in experiment [13], 99%. In experiment [14], the inhibition is under 50%. In addition, inhibition in experiment [9] was half-maximal at 110 nM (IC50).

As for `O=C([C@H]1CC[C@H](Nc2nccc(-n3nnc4ccccc43)n2)CC1)N1CCOCC1`, the inhibition was under 50% in experiment [1]; under 50% in experiment [2]; under 50% in experiment [3]; under 50% in [4]; under 50% in [5]; 67% in experiment [6]. Besides, the inhibition in experiment [7] is under 50%; in experiment [8], under 50%; in experiment [10] it was under 50%; in experiment [11], under 50%; in experiment [12], under 50%; in experiment [13] it was 98%. Also, in experiment [14], the inhibition is under 50%. For the same compound, the IC50 in experiment [9] turned out to be 180 nM.

On to `CS(=O)(=O)CCCOc1cccc2c1ccn2-c1ccnc(N[C@H]2CC[C@H](C(=O)N3CCC(O)CC3)CC2)n1`, for which the IC50 in [9] stood at 66 nM. Besides, in experiment [13], the inhibition is over 85%.

On to `N[C@H]1CC[C@H](Nc2nccc(-n3nnc4ccccc43)n2)CC1`, for which the inhibition is under 50% in [1]; under 50% in [2]; under 50% in [3]; under 50% in [4]; under 50% in experiment [5]; 72% in experiment [6]. Besides, the inhibition in experiment [7] is under 50%; in experiment [8] it was under 50%; in [10], under 50%; in experiment [11] it was under 50%; in experiment [12] it was under 50%; in experiment [13] it was 100%. Besides, the inhibition in experiment [14] was under 50%. Inhibition in [9] was half-maximal at 170 nM (IC50).

Broadly, the inhibition is how much of the control response was suppressed. What is called IC50 is the concentration that gives 50% inhibition. Low values mean greater potency, high ones weaker potency.
